Target: T1, Muscarinic acetylcholine receptor M5 (Homo sapiens, UniProt P08912)
T1 sequence (P08912 whole entry): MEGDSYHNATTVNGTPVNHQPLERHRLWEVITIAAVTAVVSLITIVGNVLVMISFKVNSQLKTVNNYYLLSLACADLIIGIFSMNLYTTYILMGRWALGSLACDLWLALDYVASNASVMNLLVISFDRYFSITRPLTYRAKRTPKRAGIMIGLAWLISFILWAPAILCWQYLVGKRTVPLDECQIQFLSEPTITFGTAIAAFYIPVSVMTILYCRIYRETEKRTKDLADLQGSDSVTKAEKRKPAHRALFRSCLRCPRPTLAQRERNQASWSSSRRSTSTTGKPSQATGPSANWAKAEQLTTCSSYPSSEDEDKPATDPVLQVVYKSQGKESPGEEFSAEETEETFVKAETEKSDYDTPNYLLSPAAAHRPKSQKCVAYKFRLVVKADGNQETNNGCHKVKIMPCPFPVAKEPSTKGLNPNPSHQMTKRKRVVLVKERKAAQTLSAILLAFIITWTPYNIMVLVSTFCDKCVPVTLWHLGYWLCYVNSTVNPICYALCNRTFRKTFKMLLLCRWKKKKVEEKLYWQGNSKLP
Assay: Displacement of [3H]NMS from human M5 AChR expressed in CHO cell membranes after 1 to 2 hrs by liquid scintillation spectrometry method
Conditions: not given
Summary of the method: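 CHO membranes expressing human M5 (10 µg protein/well) with 0.3 nM [3H]NMS and analog (1 nM–100 µM) in 50 mM Tris-HCl pH 7.4, 2 h at 25 °C. Filtered on GF/B, counted by scintillation. IC50 converted to Ki; three independent experiments in duplicate.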

| SMILES | Ki [nM] |
| --- | --- |
| O=C(OCc1ccccc1)N(c1ccccc1)C1CN2CCC1CC2 (stereo not given) | 150 |
| COc1ccc(CCCOC(=O)N(c2ccccc2)C2CN3CCC2CC3)cc1 (stereo not given) | 640 |
| COc1ccc(CCCOC(=O)N(c2ccccc2)C2CN3CCC2CC3)cc1OC (stereo not given) | 1610 |
| O=C(OCCc1ccc(Cl)c(Cl)c1)N(c1ccccc1)C1CN2CCC1CC2 (stereo not given) | 80 |
| O=C(OCCc1ccc2c(c1)OCO2)N(c1ccccc1)C1CN2CCC1CC2 (stereo not given) | 240 |
| COc1ccc(CCN(C(=O)OC2CCN(C)CC2)c2ccccc2)cc1OC | 380 |

Target: T2, Muscarinic acetylcholine receptor M2 (Homo sapiens) (UniProt P08172)
T2 sequence (whole entry): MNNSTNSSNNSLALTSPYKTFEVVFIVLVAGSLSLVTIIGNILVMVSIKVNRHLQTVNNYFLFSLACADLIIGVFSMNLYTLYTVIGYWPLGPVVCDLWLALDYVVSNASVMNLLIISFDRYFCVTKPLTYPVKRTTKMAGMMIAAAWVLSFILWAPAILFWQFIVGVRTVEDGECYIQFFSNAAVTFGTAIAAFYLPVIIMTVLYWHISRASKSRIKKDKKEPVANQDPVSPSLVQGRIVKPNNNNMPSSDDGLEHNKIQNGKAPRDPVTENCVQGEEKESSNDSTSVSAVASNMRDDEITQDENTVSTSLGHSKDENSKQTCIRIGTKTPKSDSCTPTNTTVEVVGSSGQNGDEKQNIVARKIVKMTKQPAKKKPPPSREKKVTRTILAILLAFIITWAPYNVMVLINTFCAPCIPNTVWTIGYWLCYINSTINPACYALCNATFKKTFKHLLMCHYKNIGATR
Assay: Displacement of [3H]NMS from human M2 AChR expressed in CHO cell membranes at 100 uM after 1 to 2 hrs by liquid scintillation spectrometry method relative to control
Conditions: not given
Summary of the method: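 CHO membranes expressing the human subtype (20 µg protein/well) with 0.3 nM [3H]NMS and analog (1 nM–100 µM) in 50 mM Tris-HCl pH 7.4, 2 h at 25 °C. Filtered on GF/B, washed, counted by scintillation. IC50 taken from curves to give Ki; three independent experiments in duplicate.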

| SMILES | Imax [%] |
| --- | --- |
| O=C(OCc1ccccc1)N(c1ccccc1)C1CN2CCC1CC2 (stereo not given) | 99.4 |

Target: T3, Muscarinic acetylcholine receptor M1 (Homo sapiens, UniProt P11229)
T3 sequence (P11229 whole entry): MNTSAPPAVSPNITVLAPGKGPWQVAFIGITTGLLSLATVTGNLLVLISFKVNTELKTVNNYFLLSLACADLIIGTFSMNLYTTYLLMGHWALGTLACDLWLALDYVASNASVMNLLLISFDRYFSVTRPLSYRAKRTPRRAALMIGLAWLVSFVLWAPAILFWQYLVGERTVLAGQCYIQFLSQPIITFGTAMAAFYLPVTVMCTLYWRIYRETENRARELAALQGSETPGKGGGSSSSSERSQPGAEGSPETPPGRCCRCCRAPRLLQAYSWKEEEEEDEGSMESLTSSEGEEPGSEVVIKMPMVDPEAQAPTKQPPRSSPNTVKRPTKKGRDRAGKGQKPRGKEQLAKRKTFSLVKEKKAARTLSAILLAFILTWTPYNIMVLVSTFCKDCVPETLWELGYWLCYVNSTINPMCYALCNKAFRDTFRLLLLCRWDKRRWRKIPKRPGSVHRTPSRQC
Assay: Displacement of [3H]NMS from human M1 AChR expressed in CHO cell membranes after 1 to 2 hrs by liquid scintillation spectrometry method
Format: cell-based
Conditions: not given

| SMILES | Ki [nM] |
| --- | --- |
| O=C(OCc1ccccc1)N(c1ccccc1)C1CN2CCC1CC2 (stereo not given) | 190 |
| COc1ccc(CCCOC(=O)N(c2ccccc2)C2CN3CCC2CC3)cc1 (stereo not given) | 590 |
| COc1ccc(CCCOC(=O)N(c2ccccc2)C2CN3CCC2CC3)cc1OC (stereo not given) | 1460 |
| O=C(OCCc1ccc(Cl)c(Cl)c1)N(c1ccccc1)C1CN2CCC1CC2 (stereo not given) | 370 |
| O=C(OCCc1ccc2c(c1)OCO2)N(c1ccccc1)C1CN2CCC1CC2 (stereo not given) | 630 |
| COc1ccc(CCN(C(=O)OC2CCN(C)CC2)c2ccccc2)cc1OC | 770 |

Target: T4, Muscarinic acetylcholine receptor M3 (Homo sapiens, UniProt P20309)
Assay: Displacement of [3H]NMS from human M3 AChR expressed in CHO cell membranes after 1 to 2 hrs by liquid scintillation spectrometry method
Format: cell-based
Conditions: not given
Target sequence in this assay (P20309 whole entry): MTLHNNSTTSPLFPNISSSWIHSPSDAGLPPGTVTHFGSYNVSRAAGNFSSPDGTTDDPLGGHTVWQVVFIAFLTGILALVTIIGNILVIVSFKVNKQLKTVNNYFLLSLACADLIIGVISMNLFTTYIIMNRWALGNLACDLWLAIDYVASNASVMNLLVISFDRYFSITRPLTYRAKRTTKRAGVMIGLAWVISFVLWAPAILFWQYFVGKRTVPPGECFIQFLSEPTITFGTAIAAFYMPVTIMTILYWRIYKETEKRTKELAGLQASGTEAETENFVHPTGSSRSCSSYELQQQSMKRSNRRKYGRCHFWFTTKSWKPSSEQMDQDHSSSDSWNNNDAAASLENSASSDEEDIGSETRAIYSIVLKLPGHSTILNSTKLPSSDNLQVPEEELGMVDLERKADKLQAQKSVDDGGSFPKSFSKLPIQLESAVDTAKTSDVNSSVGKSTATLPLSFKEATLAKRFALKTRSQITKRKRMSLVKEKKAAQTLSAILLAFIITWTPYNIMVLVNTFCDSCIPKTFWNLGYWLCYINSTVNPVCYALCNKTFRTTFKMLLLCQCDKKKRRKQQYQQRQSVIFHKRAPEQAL

| SMILES | Ki [nM] |
| --- | --- |
| O=C(OCc1ccccc1)N(c1ccccc1)C1CN2CCC1CC2 (stereo not given) | 90 |
| COc1ccc(CCCOC(=O)N(c2ccccc2)C2CN3CCC2CC3)cc1 (stereo not given) | 390 |
| COc1ccc(CCCOC(=O)N(c2ccccc2)C2CN3CCC2CC3)cc1OC (stereo not given) | 1560 |
| O=C(OCCc1ccc(Cl)c(Cl)c1)N(c1ccccc1)C1CN2CCC1CC2 (stereo not given) | 260 |
| O=C(OCCc1ccc2c(c1)OCO2)N(c1ccccc1)C1CN2CCC1CC2 (stereo not given) | 290 |
| COc1ccc(CCN(C(=O)OC2CCN(C)CC2)c2ccccc2)cc1OC | 1280 |

Species on record: Homo sapiens
Assay: Selectivity ratio of Ki for displacement of [3H]NMS from human M2 AChR expressed in CHO cell membranes to Ki for displacement of [3H]NMS from human M3 AChR expressed in CHO cell membranes
Conditions: not given

| SMILES | Ratio Ki |
| --- | --- |
| O=C(OCc1ccccc1)N(c1ccccc1)C1CN2CCC1CC2 (stereo not given) | 1.2 |

Species on record: Homo sapiens
Assay: Selectivity ratio of Ki for displacement of [3H]NMS from human M1 AChR expressed in CHO cell membranes to Ki for displacement of [3H]NMS from human M5 AChR expressed in CHO cell membranes
Conditions: not given

| SMILES | Ratio Ki |
| --- | --- |
| O=C(OCc1ccccc1)N(c1ccccc1)C1CN2CCC1CC2 (stereo not given) | 1.3 |
| COc1ccc(CCCOC(=O)N(c2ccccc2)C2CN3CCC2CC3)cc1 (stereo not given) | 0.9 |
| COc1ccc(CCCOC(=O)N(c2ccccc2)C2CN3CCC2CC3)cc1OC (stereo not given) | 0.9 |
| O=C(OCCc1ccc(Cl)c(Cl)c1)N(c1ccccc1)C1CN2CCC1CC2 (stereo not given) | 4.5 |
| O=C(OCCc1ccc2c(c1)OCO2)N(c1ccccc1)C1CN2CCC1CC2 (stereo not given) | 2.6 |
| COc1ccc(CCN(C(=O)OC2CCN(C)CC2)c2ccccc2)cc1OC | 2 |

Target: T5, Muscarinic acetylcholine receptor M5 (Homo sapiens) (UniProt P08912)
T5 sequence (whole entry): T1 sequence (P08912 whole entry)
Assay: Displacement of [3H]NMS from human M5 AChR expressed in CHO cell membranes at 100 uM after 1 to 2 hrs by liquid scintillation spectrometry method relative to control
Conditions: not given
Summary of the method: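 CHO membranes expressing human M5 (10 µg protein/well) with 0.3 nM [3H]NMS and analog (1 nM–100 µM) in 50 mM Tris-HCl pH 7.4, 2 h at 25 °C. […] Filtered on GF/B, counted by scintillation. IC50 converted to Ki; three independent experiments in duplicate.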

| SMILES | Imax [%] |
| --- | --- |
| O=C(OCc1ccccc1)N(c1ccccc1)C1CN2CCC1CC2 (stereo not given) | 97.2 |
| COc1ccc(CCCOC(=O)N(c2ccccc2)C2CN3CCC2CC3)cc1 (stereo not given) | 99.5 |
| COc1ccc(CCCOC(=O)N(c2ccccc2)C2CN3CCC2CC3)cc1OC (stereo not given) | 99 |
| O=C(OCCc1ccc(Cl)c(Cl)c1)N(c1ccccc1)C1CN2CCC1CC2 (stereo not given) | 98.8 |
| O=C(OCCc1ccc2c(c1)OCO2)N(c1ccccc1)C1CN2CCC1CC2 (stereo not given) | 97.1 |
| COc1ccc(CCN(C(=O)OC2CCN(C)CC2)c2ccccc2)cc1OC | 96.5 |

Target: T6, Muscarinic acetylcholine receptor M1 (Homo sapiens) (UniProt P11229)
T6 sequence (whole entry): T3 sequence (P11229 whole entry)
Conditions: CHO, at 100 µM

| SMILES | Imax [%] |
| --- | --- |
| O=C(OCc1ccccc1)N(c1ccccc1)C1CN2CCC1CC2 (stereo not given) | 99.5 |
| COc1ccc(CCCOC(=O)N(c2ccccc2)C2CN3CCC2CC3)cc1 (stereo not given) | 98.5 |
| COc1ccc(CCCOC(=O)N(c2ccccc2)C2CN3CCC2CC3)cc1OC (stereo not given) | 97.1 |
| O=C(OCCc1ccc(Cl)c(Cl)c1)N(c1ccccc1)C1CN2CCC1CC2 (stereo not given) | 99.9 |
| O=C(OCCc1ccc2c(c1)OCO2)N(c1ccccc1)C1CN2CCC1CC2 (stereo not given) | 99.6 |
| COc1ccc(CCN(C(=O)OC2CCN(C)CC2)c2ccccc2)cc1OC | 99 |

Target: T7, Muscarinic acetylcholine receptor M2 (Homo sapiens, UniProt P08172)
T7 sequence (P08172 whole entry): T2 sequence (whole entry)
Assay: Displacement of [3H]NMS from human M2 AChR expressed in CHO cell membranes after 1 to 2 hrs by liquid scintillation spectrometry method
Conditions: not given
Summary of the method: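 CHO membranes expressing the human subtype (20 µg protein/well) with 0.3 nM [3H]NMS and analog (1 nM–100 µM) in 50 mM Tris-HCl pH 7.4, 2 h at 25 °C. […] Filtered on GF/B, washed, counted by scintillation. IC50 taken from curves to give Ki; three independent experiments in duplicate.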

| SMILES | Ki [nM] |
| --- | --- |
| O=C(OCc1ccccc1)N(c1ccccc1)C1CN2CCC1CC2 (stereo not given) | 120 |

Target: T4, Muscarinic acetylcholine receptor M3
Conditions: CHO, at 100 µM
Target sequence in this assay (P20309 whole entry, looked up): as the sequence (P20309 whole entry) above

| SMILES | Imax [%] |
| --- | --- |
| O=C(OCc1ccccc1)N(c1ccccc1)C1CN2CCC1CC2 (stereo not given) | 98.6 |
| COc1ccc(CCCOC(=O)N(c2ccccc2)C2CN3CCC2CC3)cc1 (stereo not given) | 96.8 |
| COc1ccc(CCCOC(=O)N(c2ccccc2)C2CN3CCC2CC3)cc1OC (stereo not given) | 96.3 |
| O=C(OCCc1ccc(Cl)c(Cl)c1)N(c1ccccc1)C1CN2CCC1CC2 (stereo not given) | 99.8 |
| O=C(OCCc1ccc2c(c1)OCO2)N(c1ccccc1)C1CN2CCC1CC2 (stereo not given) | 98 |
| COc1ccc(CCN(C(=O)OC2CCN(C)CC2)c2ccccc2)cc1OC | 96.6 |

From ChEMBL document CHEMBL4371071, “Muscarinic agonist, (±)-quinuclidin-3-yl-(4-fluorophenethyl)(phenyl)carbamate: High affinity, but low subtype selectivity for human M1 - M5 muscarinic acetylcholine receptors” (Bioorg Med Chem Lett, 2019)
